Results of several laboratories.
Compare with care: the assays were run in different laboratories.
Target: Activin receptor type-1B (ACVR1B, Homo sapiens, UniProt P36896)
Residues used in one study (P36896 24-505): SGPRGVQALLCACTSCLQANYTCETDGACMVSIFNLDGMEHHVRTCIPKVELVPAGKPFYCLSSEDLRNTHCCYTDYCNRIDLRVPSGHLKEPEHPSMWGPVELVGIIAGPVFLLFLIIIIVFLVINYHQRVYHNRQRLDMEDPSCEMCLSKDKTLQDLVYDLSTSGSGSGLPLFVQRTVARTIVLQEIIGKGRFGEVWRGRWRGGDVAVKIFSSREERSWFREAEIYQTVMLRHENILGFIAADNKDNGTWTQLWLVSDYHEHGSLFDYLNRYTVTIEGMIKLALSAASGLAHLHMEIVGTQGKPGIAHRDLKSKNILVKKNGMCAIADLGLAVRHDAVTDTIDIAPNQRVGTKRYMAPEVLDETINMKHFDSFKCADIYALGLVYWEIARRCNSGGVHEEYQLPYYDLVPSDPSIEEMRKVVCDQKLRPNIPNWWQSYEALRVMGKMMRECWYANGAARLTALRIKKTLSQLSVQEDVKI

| Compound | effect on | method | concentration | remaining binding |
| --- | --- | --- | --- | --- |
| O=C(Nc1c[nH]nc1C(=O)NC1CCNCC1)c1cc(F)cc(F)c1 | binding | competition with immobilised ligand | 1 µM | 90% |
| COc1cnc(Nc2cccc(S(N)(=O)=O)c2)nc1N1CCN(c2ccccc2)C(=O)C1 | binding | competition with immobilised ligand | 1 µM | 100% |
| CNC(=O)c1ccc(Nc2ncc(C(F)(F)F)c(NCc3nccnc3N(C)S(C)(=O)=O)n2)cc1 | cell-free assay | competition with immobilised ligand | 0.1 µM | 69% |
| CN(C)c1ncc(F)c(-c2cnn3ncccc23)n1 | binding |  | 1 µM | 100% |
| COc1cccc(CNC(=O)c2nc3scc(COCc4ccc(C(=O)O)cc4)c3c(=O)[nH]2)c1 | cell-free assay | competition with immobilised ligand | 1 µM | 89.4% |
| COc1ccnn2ncc(-c3ccnc(N(C)C)n3)c12 | binding |  | 1 µM | 85% |
| CC(C)CC(=O)N1CCc2nc(-c3ccc(Br)cc3)nc(N(C)Cc3ccccc3)c2C1 | cell-free assay | competition with immobilised ligand | 0.1 µM | 89% |
| O=C(NCCCN1CCOCC1)c1ccc(Nc2nccc(-c3cc4ccccc4s3)n2)cc1 | binding | competition with immobilised ligand | 1 µM | 75% |
| C[C@@H](c1ccc(-n2cnc3c(N)ncnc32)cc1)N1CCc2nn(C)c(Cc3ccccc3)c2C1=O | binding | competition with immobilised ligand | 0.1 µM | 93% |
| CC(C)(C)c1ccc(-c2nc(CBr)nn2-c2cccc(O)c2)cc1 | cell-free assay | competition with immobilised ligand | 10 µM | 100% |
| F[C@@H]1CCN(c2nccc(-c3cnn4ncccc34)n2)C1 | binding |  | 1 µM | 100% |
| CNC(=O)[C@@H]1CC[C@@H](n2c(-c3ccc4cnccc4c3)nc3ccc(C(=O)NCc4cccc(C(N)=O)c4)cc32)C1 | binding | competition with immobilised ligand | 1 µM | 100% |
| O=C(c1ccc(Nc2nccc(-c3cc4ccccc4s3)n2)cc1)N1CCC(N2CCCC2)CC1 | binding | competition with immobilised ligand | 1 µM | 71% |
| CC1CCCN1c1nccc(-c2cnn3ncccc23)n1 (stereo not shown) | binding |  | 1 µM | 88% |
| CCC(=O)N[C@@H]1CC[C@H](C(=O)N(C)c2ccc(-c3nc4ccccc4o3)cc2)C1 | cell-free assay | competition with immobilised ligand | 1 µM | 100% |
| C[C@H]1CCN(c2nccc(-c3cnn4ncccc34)n2)C1 | binding |  | 1 µM | 71% |
| Cc1nc(C2CCN(C(=O)c3ccc(OC(F)(F)F)cc3N)CC2)c2ncc(N3CCN(C)CC3)cc2n1 | cell-free assay | competition with immobilised ligand | 1 µM | 86% |
| N#Cc1ccccc1CSc1nnc2c(n1)[nH]c1ccccc12 | binding | competition with immobilised ligand | 10 µM | 91% |
| C[C@@H]1CN(c2ccc3ncc(-c4ccc5[nH]nc(C6CC6)c5c4)n3n2)C[C@H](C)O1 | binding | competition with immobilised ligand | 0.5 µM | 100% |
| O=C(NCc1ncc(C(F)(F)F)cc1Cl)c1ccc2c(c1)C1(CCS(=O)(=O)CC1)[C@@H](C1CC1)N2S(=O)(=O)c1ccc(F)cc1 | cell-free assay | competition with immobilised ligand | 1 µM | 87% |
| CN(C)c1nccc(-c2cnn3ncccc23)n1 | binding |  | 1 µM | 96% |
| Cc1c(NC(=O)c2cc(C(N)=O)nc3cc(F)ccc23)c(C(F)(F)F)nn1Cc1ccc(C#N)cc1 | cell-free assay | competition with immobilised ligand | 1 µM | 80% |
| Cc1cnc(Nc2ccc(C(=O)N3CCC(N4CCCC4)CC3)cc2)nc1-c1cc2ccccc2s1 | binding | competition with immobilised ligand | 1 µM | 33% |
| COc1ccc2c(c1)O[C@@H](c1ccc(OC)c(OC)c1)C[C@H]2NC(=O)C1(c2ccc3c(c2)OC(F)(F)O3)CC1 | cell-free assay | competition with immobilised ligand | 1 µM | 67% |
| N[C@H]1CCN(c2nccc(-c3cnn4ncccc34)n2)C1 | binding |  | 1 µM | 77% |
